Source: ChEMBL document CHEMBL3227924, “Pharmacologically active sulfoximides: 5-hexyl-7-)S-methylsulfonimidoly) xanthone-2-carboxylic acid, a potent antiallergic agent” (1979)
Activity calls are given as the source filed them. The calls are words filed in the database; no cut-off is given here.

What was measured:
Format in all cases: functional
Rattus norvegicus [1] = test: Antiallergic activity in iv dosed ovalbumin-sensitized CFHB rat assessed as inhibition of passive cutaneous anaphylaxis after 30 mins by Evans blue staining; settings: 0.5 h
Method in brief: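 Rats passively sensitized with 0.1 mL of 1:25 donor anti-ovalbumen serum (IgE plus IgG) at four dorsal sites, then challenged iv 72 h later with ovalbumen 1 mg plus 1% Evans blue (0.5 mL). Compound in Tris buffer/saline given iv 30 s before challenge at ≥3 doses, ≥7 rats per group. Blue spots scored 0–4 at 30 min. ED50 read from the dose–response curve of % inhibition versus controls.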

Rattus norvegicus [2] = test: Antiallergic activity in ovalbumin-sensitized CFHB rat assessed as inhibition of passive cutaneous anaphylaxis at 10 mg/kg, iv after 30 mins by Evans blue staining
Method in brief: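 Sensitized with diluted (1:25) donor serum at four back sites. Challenge came 72 h later, iv, with ovalbumen 1 mg and 1% Evans blue 0.5 mL. Compound dissolved in Tris buffer, diluted in saline, and injected iv 30 s pre-challenge. Groups had at least seven rats, with matched controls. Skin spots were scored 0–4 for severity and area after 30 min. % inhibition came from the test versus control score difference.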

Rattus norvegicus [3] = test: Antiallergic activity in po dosed ovalbumin-sensitized CFHB rat assessed as inhibition of passive cutaneous anaphylaxis after 30 mins by Evans blue staining

| Compound | ED50 (Rattus norvegicus [1]) | ED50 (Rattus norvegicus [3]; 0.5 h) | further results |
| --- | --- | --- | --- |
| CS(=O)(=NC(=O)c1ccccc1)c1ccc2oc3ccc(C(=O)O)cc3c(=O)c2c1 (stereo not drawn) | 0.68 mg/kg |  |  |
| CCOC(=O)N=S(C)(=O)c1ccc2oc3ccc(C(=O)O)cc3c(=O)c2c1 (stereo not drawn) |  |  | inhibition in vivo at 10 mg/kg (Rattus norvegicus [2]; 0.5 h): 89% |
| O=C([O-])c1cc(=O)c2c(OCC(O)COc3cccc4oc(C(=O)[O-])cc(=O)c34)cccc2o1.[Na+].[Na+] [CROMOLYN SODIUM] | 1.21 mg/kg |  | ED50 (Rattus norvegicus [3]): inactive |
| CS(=O)(=NC(N)=O)c1ccc2oc3ccc(C(=O)O)cc3c(=O)c2c1 (stereo not drawn) | 0.11 mg/kg | 8.6 mg/kg |  |
| CCCCCOc1cc(S(C)(=N)=O)cc2c(=O)c3cc(C(=O)O)ccc3oc12 (stereo not drawn) | 0.005 mg/kg | 1.62 mg/kg |  |
| CS(=N)(=O)c1ccc2oc3ccc(C(=O)O)cc3c(=O)c2c1 (stereo not drawn) | 0.033 mg/kg | 2.72 mg/kg |  |
| CCCCCCc1cc(S(C)(=O)=NC(N)=O)cc2c(=O)c3cc(C(=O)O)ccc3oc12 (stereo not drawn) | 0.009 mg/kg |  |  |
| Cc1ccc(S(=O)(=O)/N=S(\C)c2ccc3oc4ccc(C(=O)O)cc4c(=O)c3c2)cc1 (stereo not drawn) | 0.43 mg/kg |  |  |
| CCOC(=O)C1=CN=S(=O)(c2ccc3oc4ccc(C(=O)O)cc4c(=O)c3c2)C=C1O (stereo not drawn) |  |  | inhibition (Rattus norvegicus [2]): inactive |
| CC(=O)N=S(C)(=O)c1ccc2oc3ccc(C(=O)O)cc3c(=O)c2c1 (stereo not drawn) | 0.065 mg/kg |  |  |
| CS(=N)(=O)c1ccc2oc3ccccc3c(=O)c2c1 (stereo not drawn) |  |  | inhibition (Rattus norvegicus [2]): inactive |
| Cc1ccc(S(=O)(=O)N=S(C)(=O)c2ccc3oc4ccc(C(=O)O)cc4c(=O)c3c2)cc1 (stereo not drawn) | 3.93 mg/kg |  |  |
| CCCCCCc1cc(S(C)(=N)=O)cc2c(=O)c3cc(C(=O)O)ccc3oc12 (stereo not drawn) [SUDEXANOX] | 0.005 mg/kg | 0.19 mg/kg |  |
